Source: ChEMBL document CHEMBL1955846, “Aminopyrimidinone cdc7 kinase inhibitors” (Bioorg Med Chem Lett, 2012)

Experiments:
[1] = molecular target: T1, CDC7/DBF4 (Cell division cycle 7-related protein kinase/Activator of S phase kinase) (Homo sapiens, UniProt O00311); assay: Inhibition of human CDC7/DBF4 expressed using baculovirus expression system assessed as [33P]gamma-ATP incorporation into substrate after 60 mins by gamma counting
[2] = system: HCT-116; assay: Cytotoxicity against human HCT116 cells after 3 days by CellTitre Glo assay; assay type: functional, cell-based; conditions: HCT-116, 72 h
Method in brief: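 HCT-116 cells seeded at 3000 cells per well and held 24 h at 37 °C. Next day, treated with serial dilutions of inhibitor. After 3 days, an equal volume of Cell Titer GLO was added and luminescence read. EC50 derived from the viability readout.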

[3] = molecular target: T1, CDC7/DBF4 (Cell division cycle 7-related protein kinase/Activator of S phase kinase); assay: Inhibition of CDC7/DBF4-mediated MCM2 phosphorylation in human HCT116 cells after 6 hrs by spectrophotometric analysis; assay type: cell-based, HCT-116

T1 sequence (Q9UBU7 whole entry): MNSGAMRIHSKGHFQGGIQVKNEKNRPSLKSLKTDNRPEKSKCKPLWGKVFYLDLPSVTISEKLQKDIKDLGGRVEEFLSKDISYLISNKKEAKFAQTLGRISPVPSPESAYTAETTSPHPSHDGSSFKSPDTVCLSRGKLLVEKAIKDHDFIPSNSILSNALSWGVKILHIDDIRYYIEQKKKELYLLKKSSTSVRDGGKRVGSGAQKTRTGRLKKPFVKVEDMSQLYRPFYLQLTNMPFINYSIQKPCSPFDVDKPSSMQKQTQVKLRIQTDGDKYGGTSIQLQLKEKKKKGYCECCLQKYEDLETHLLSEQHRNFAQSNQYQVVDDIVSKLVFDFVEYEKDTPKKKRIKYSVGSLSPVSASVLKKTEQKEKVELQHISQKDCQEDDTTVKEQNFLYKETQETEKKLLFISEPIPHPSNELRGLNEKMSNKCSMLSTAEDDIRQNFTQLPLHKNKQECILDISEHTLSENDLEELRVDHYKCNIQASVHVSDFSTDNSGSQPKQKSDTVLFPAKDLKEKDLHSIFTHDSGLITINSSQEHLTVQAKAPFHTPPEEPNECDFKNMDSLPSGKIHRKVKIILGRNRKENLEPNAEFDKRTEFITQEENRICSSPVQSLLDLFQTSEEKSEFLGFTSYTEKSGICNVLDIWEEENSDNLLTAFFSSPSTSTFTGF
T1 sequence (O00311 whole entry): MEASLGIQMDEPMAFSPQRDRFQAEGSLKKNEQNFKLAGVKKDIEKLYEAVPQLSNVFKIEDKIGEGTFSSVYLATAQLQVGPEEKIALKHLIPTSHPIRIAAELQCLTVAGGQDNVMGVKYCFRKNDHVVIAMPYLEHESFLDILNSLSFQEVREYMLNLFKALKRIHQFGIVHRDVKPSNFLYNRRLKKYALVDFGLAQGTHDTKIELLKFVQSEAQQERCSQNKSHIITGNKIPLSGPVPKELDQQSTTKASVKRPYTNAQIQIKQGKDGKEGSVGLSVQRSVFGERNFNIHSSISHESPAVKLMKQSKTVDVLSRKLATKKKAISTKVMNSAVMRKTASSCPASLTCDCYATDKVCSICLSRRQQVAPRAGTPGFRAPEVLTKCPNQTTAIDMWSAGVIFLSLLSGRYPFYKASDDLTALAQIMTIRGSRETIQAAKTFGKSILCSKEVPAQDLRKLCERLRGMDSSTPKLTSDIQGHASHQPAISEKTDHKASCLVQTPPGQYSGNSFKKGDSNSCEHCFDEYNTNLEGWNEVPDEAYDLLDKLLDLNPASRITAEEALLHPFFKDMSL

SMILES	Ki [1] [nM]	EC50 [3] [nM]	EC50 [2] [nM]
O=c1cc(-c2ccccc2)nc(NC2CCCCC2)[nH]1	230	–	–
O=c1cc(-c2cn[nH]c2)nc(NC2CCCCC2)[nH]1	15	–	–
O=c1cc(-c2ccc3[nH]ncc3c2)nc(NC2CCCCC2)[nH]1	0.5	–	–
O=c1cc(-c2c[nH]c3ncccc23)nc(NC2CCCCC2)[nH]1	< 0.07	60	103
O=c1nc(-c2c[nH]c3ncccc23)nc(NC2CCCCC2)[nH]1	0.3	–	–
O=c1nc(-c2c[nH]c3ncccc23)cc(NC2CCCCC2)[nH]1	1.4	–	–
O=c1cc(-c2c[nH]c3ncccc23)cc(NC2CCCCC2)[nH]1	0.5	–	–
Oc1cc(NC2CCCCC2)nc(-c2c[nH]c3ncccc23)c1	5.4	–	–
O=c1cc(-c2c[nH]c3ncccc23)nc(Nc2ccccc2)[nH]1	0.12	143	443
O=c1cc(-c2c[nH]c3ncccc23)nc(NC2CCOCC2)[nH]1	0.14	300	2460
O=c1cc(-c2c[nH]c3ncccc23)nc(NC(c2ccccc2)c2ccccc2)[nH]1	328	–	–

The next lines start with results.

Ki [1] [nM]	EC50 [3] [nM]	SMILES	EC50 [2] [nM]
> 1200	–	O=c1cc(-c2cccnc2)nc(NC2CCCCC2)[nH]1	–
5	–	Nc1nccc(-c2cc(=O)[nH]c(NC3CCCCC3)n2)n1	–
1.1	–	O=c1cc(NC2CCCCC2)cc(-c2c[nH]c3ncccc23)[nH]1	–
0.09	15	CN(c1nc(-c2c[nH]c3ncccc23)cc(=O)[nH]1)C1CCCCC1	106
< 0.07	180	O=c1cc(-c2c[nH]c3ncccc23)nc(NCc2ccccc2)[nH]1	122
0.18	60	COCCN(CCOC)c1nc(-c2c[nH]c3ncccc23)cc(=O)[nH]1	2210
0.18	300	O=c1cc(-c2c[nH]c3ncccc23)nc(N2CCOCC2)[nH]1	450
0.11	2610	CN1CCC(Nc2nc(-c3c[nH]c4ncccc34)cc(=O)[nH]2)CC1	7370
0.25	410	O=c1cc(-c2c[nH]c3ncccc23)nc(-c2ccccc2)[nH]1	830
0.2	1780	O=c1cc(-c2c[nH]c3ncccc23)nc(N2CCC(O)CC2)[nH]1	6190
0.2	300	COC1CCN(c2nc(-c3c[nH]c4ncccc34)cc(=O)[nH]2)CC1	520
